According to ChEMBL document CHEMBL2163208, “Diphenylpyridylethanamine (DPPE) derivatives as cholesteryl ester transfer protein (CETP) inhibitors” (J Med Chem, 2012):

How the values were obtained:
[1] = molecular target: T1, Cholesteryl ester transfer protein (Homo sapiens, UniProt P11597); experiment: Inhibition of human recombinant CETP-mediated [3H]cholesteryl ester transfer from HDL to biotinylated LDL by scintillation proximity assay
T1 sequence (P11597 whole entry): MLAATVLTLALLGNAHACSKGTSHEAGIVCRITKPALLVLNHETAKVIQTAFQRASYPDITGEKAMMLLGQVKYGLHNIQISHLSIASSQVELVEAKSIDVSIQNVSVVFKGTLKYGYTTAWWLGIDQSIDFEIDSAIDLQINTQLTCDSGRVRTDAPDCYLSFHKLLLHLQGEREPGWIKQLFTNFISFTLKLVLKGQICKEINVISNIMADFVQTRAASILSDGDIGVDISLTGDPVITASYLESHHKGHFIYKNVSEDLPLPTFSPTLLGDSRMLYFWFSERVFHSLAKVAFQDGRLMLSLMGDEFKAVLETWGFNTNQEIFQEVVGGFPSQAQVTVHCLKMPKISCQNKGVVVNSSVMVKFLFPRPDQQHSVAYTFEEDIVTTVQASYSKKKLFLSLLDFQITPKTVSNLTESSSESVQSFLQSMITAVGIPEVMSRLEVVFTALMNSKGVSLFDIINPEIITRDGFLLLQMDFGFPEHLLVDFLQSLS

[2] = molecular target: T1, Cholesteryl ester transfer protein; experiment: Inhibition of CETP-mediated [3H]cholesteryl ester transfer activity in human plasma after 2.5 hrs by scintillation counter
[3] = Half life in telemeterized rat up to 60 mg/kg, po; type: ADME, organism-based; parameters: dose 60 mg/kg, route oral; details: in vivo
Rattus norvegicus [4] = experiment: Toxicity in telemeterized rat assessed as change in heart rate up to 60 mg/kg, po; type: organism-based; parameters: dose 60 mg/kg, route oral; details: in vivo
[5] = Cmax in telemeterized rat up to 60 mg/kg, po; type: ADME, organism-based; parameters: dose 60 mg/kg, route oral; details: in vivo
Rattus norvegicus [6] = experiment: Toxicity in telemeterized rat assessed as change in mean arterial blood pressure up to 60 mg/kg, po; type: organism-based; parameters: dose 60 mg/kg, route oral; details: in vivo
Syrian golden hamster = experiment: Inhibition of CETP in moderately fat-fed golden Syrian hamster assessed as increase in HDL-cholesterol level at 30 mg/kg, po qd administered for 3 days measured at 2 hrs post last dose relative to predose condition; type: functional, Mesocricetus auratus; parameters: scale not given: the % may be the effect or the level left
How it was run: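 Male Golden Syrian hamsters, 12 weeks old, fed moderate-fat diet (2.5% coconut oil, 0.25% cholesterol) for 2 weeks. Predose retro-orbital bleed; 30 mg/kg po q.d. for 3 days in ethanol/Cremophor/water 1:1:8. Blood 2 h postdose on day 3; HDL-C measured by automated lipid analyzer versus predose; percent increase as mean ± SEM, N = 6.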

[7] = Plasma concentration in moderately fat-fed golden Syrian hamster at 30 mg/kg, po qd administered for 3 days measured at 2 hrs post last dose; type: ADME, organism-based, Mesocricetus auratus; parameters: dose 30 mg/kg, route oral
How it was run: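 Moderately fat-fed male Golden Syrian hamsters dosed 30 mg/kg po once daily; plasma exposure sampled 2 h after dosing on day 3.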

[8] = Metabolic stability in mouse liver microsomes assessed as compound remaining at 3 uM after 10 mins; type: ADME, Microsome; details: read-out: Stability
How it was run: (§1)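 Mouse liver microsomes (1 mg/mL protein) incubated with compound at 3 μM for 10 min; remaining compound quantified by UV absorbance, expressed as % remaining or rate per mg protein.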

[9] = Drug metabolism in mouse liver microsomes assessed as per mg of protein at 3 uM after 10 mins; type: ADME, Microsome; how it was run: as §1
[10] = AUC (0 to 8 hrs) in transgenic mouse expressing human CETP and apoB-100 at 30 mg/kg, po; type: ADME, organism-based; parameters: time < 8 hr, dose 30 mg/kg, route oral; details: plasma
Mus musculus [11] = species on record: Mus musculus; experiment: Inhibition of [3H]cholesteryl ester transfer from HDL to LDL in human CETP expressed transgenic mouse plasma coexpressing apoB-100
Mus musculus [12] = experiment: [3H]cholesteryl ester transfer activity from HDL to LDL in human CETP expressed transgenic mouse plasma coexpressing apoB-100 at 30 mg/kg, po measured at 2 hrs relative to predose condition
Mus musculus [13] = experiment: Residual CETP-mediated [3H]cholesteryl ester transfer from HDL to LDL in human CETP expressed transgenic mouse coexpressing apoB-100 at 30 mg/kg, po measured at 8 hrs relative to predose condition
Mus musculus [14] = experiment: Residual CETP-mediated [3H]cholesteryl ester transfer from HDL to LDL in human CETP expressed transgenic mouse coexpressing apoB-100 at 30 mg/kg, po measured at 4 hrs relative to predose condition

SMILES: O=C(NC1CCCC1)NC(Cc1ccccc1)(c1cccc(OC(F)(F)F)c1)c1ccc(Cl)cn1 (racemic)
- IC50 [1]: 0.031 µM
- IC50 [2]: 2.7 µM

SMILES: O=C(NC(Cc1ccccc1)(c1cccc(C(F)(F)F)c1)c1ccccn1)c1cccc(C(F)(F)F)c1 (stereo not given)
- IC50 [1]: 12 µM

SMILES: CC(C)(C)CC(=O)NC(Cc1ccccc1)(c1cccc(C(F)(F)F)c1)c1ccccn1 (stereo not given)
- IC50 [1]: 27 µM

SMILES: COc1ccc([C@@](Cc2ccccc2)(NC(=O)NC2CCCC2)c2cc(F)cc(C(F)(F)F)c2)cn1
- IC50 [1]: 0.015 µM
- IC50 [2]: 3.4 µM

SMILES: Cc1nc(C[C@](NC(=O)NC2CCCC2)(c2cc(F)cc(C(F)(F)F)c2)c2ccc(Cl)cn2)no1
- IC50 [1]: 1.07 µM
- IC50 [2]: 34 µM

SMILES: CC(C)(C)CC(=O)O[C@](Cc1ccccc1)(c1cccc(C(F)(F)F)c1)c1ccccn1
- IC50 [1]: 44 µM
- IC50 [2]: > 97 µM

SMILES: O=C(N[C@@](Cc1ccccc1)(c1cc(F)cc(OC(F)(F)C(F)F)c1)c1ccc(Cl)cn1)c1ccc(F)c(C(F)(F)F)c1
- IC50 [1]: 0.036 µM
- half-life [3]: 14 h
- Activity (Rattus norvegicus [4]): Non-toxic
- Cmax [5]: 25 µM
- Activity (Rattus norvegicus [6]): Non-toxic
- Activity (Syrian golden hamster): 40%
- concentration at 2 h [7]: 21 µM
- remaining at 10 min, 3 µM [8]: 100%
- Drug metabolism [9]: 0.0025 nmol/min/mg
- AUC(0-t) at 8 h [10]: 93 µM·h
- IC50 [2]: 3.6 µM
- IC50 (Mus musculus [11]): 9 µM
- activity in vivo at 30 mg/kg (Mus musculus [12]): 55%
- CETP activity in vivo at 30 mg/kg (Mus musculus [13]): 40%
- CETP activity in vivo at 30 mg/kg (Mus musculus [14]): 48%

SMILES: O=C(NC(Cc1ccccc1)(c1cccc(C(F)(F)F)c1)c1ccccn1)c1ccccc1 (stereo not given)
- IC50 [1]: > 96 µM

SMILES: O=C(NC1CCCC1)NC(Cc1ccccc1)(c1cccc(C(F)(F)F)c1)c1ccc(Cl)cn1 (racemic)
- IC50 [1]: 0.31 µM
- IC50 [2]: 16 µM

SMILES: C=CC[C@](NC(=O)NC1CCCC1)(c1cc(F)cc(C(F)(F)F)c1)c1ccc(Cl)cn1
- IC50 [1]: 0.085 µM
- IC50 [2]: 7.1 µM

SMILES: O=C(NC1CCCC1)N[C@@](Cc1ccccc1)(c1cc(F)cc(C(F)(F)F)c1)c1ccc(F)cn1
- IC50 [1]: 0.026 µM
- IC50 [2]: 7.6 µM

SMILES: N#Cc1ccc([C@@](Cc2ccccc2)(NC(=O)NC2CCCC2)c2cc(F)cc(C(F)(F)F)c2)nc1
- IC50 [1]: 0.036 µM
- IC50 [2]: 12 µM

SMILES: Cc1csc(C[C@](NC(=O)NC2CCCC2)(c2cc(F)cc(C(F)(F)F)c2)c2ccc(Cl)cn2)n1
- IC50 [1]: 1.1 µM
- IC50 [2]: 24 µM

SMILES: O=C(NC1CCCC1)NC(Cc1ccccc1)(c1cccc(C(F)(F)F)c1)c1ccccn1 (stereo not given)
- IC50 [1]: 0.7 µM
- remaining at 10 min, 3 µM [8]: 2%
- IC50 [2]: 25 µM

SMILES: O=C(NC1CCCC1)N[C@@](Cc1ncn[nH]1)(c1cc(F)cc(C(F)(F)F)c1)c1ccc(Cl)cn1
- IC50 [1]: > 96 µM

SMILES: CC(C)(C)CC(=O)OC(Cc1ccccc1)(c1cccc(OC(F)(F)C(F)F)c1)c1ccccn1 (racemic)
- IC50 [1]: 1.1 µM
- IC50 [2]: 28 µM

SMILES: O=C(NC1CCCC1)N[C@@](Cc1ccc(F)cc1)(c1cc(F)cc(C(F)(F)F)c1)c1ccc(Cl)cn1
- IC50 [1]: 0.087 µM
- IC50 [2]: 10 µM

SMILES: O=C(NC1CCCC1)NC(Cc1ccccc1)(c1cccc(C(F)(F)F)c1)c1ccc(F)cn1 (racemic)
- IC50 [1]: 0.24 µM
- IC50 [2]: 6.9 µM

SMILES: CCOC(=O)N1c2ccc(C(F)(F)F)cc2[C@@H](N(Cc2cc(C(F)(F)F)cc(C(F)(F)F)c2)C(=O)OC)C[C@H]1CC [TORCETRAPIB]
- AUC(0-t) at 8 h [10]: 65 µM·h
- IC50 (Mus musculus [11]): 0.16 µM
- activity in vivo at 30 mg/kg (Mus musculus [12]): 31%
- CETP activity in vivo at 30 mg/kg (Mus musculus [13]): 25%
- CETP activity in vivo at 30 mg/kg (Mus musculus [14]): 31%

SMILES: CC(C)(C)CC(=O)OC(Cc1ccccc1)(c1cccc(C(F)(F)F)c1)c1ccccn1 (racemic)
- IC50 [1]: 6.9 µM
- IC50 [2]: 56 µM

SMILES: O=C(NC1CCCC1)N[C@@](Cc1ccccc1)(c1cc(F)cc(OC(F)(F)C(F)F)c1)c1ccc(Cl)cn1
- remaining at 10 min, 3 µM [8]: 10%
- Drug metabolism [9]: 0.27 nmol/min/mg
- AUC(0-t) at 8 h [10]: 9.7 µM·h
- IC50 (Mus musculus [11]): 0.94 µM
- activity in vivo at 30 mg/kg (Mus musculus [12]): 48%
- CETP activity in vivo at 30 mg/kg (Mus musculus [13]): 65%
- CETP activity in vivo at 30 mg/kg (Mus musculus [14]): 58%

SMILES: CC(C)(C)CC(=O)OC(Cc1ccccc1)(c1cccc(C(F)(F)F)c1)c1ccc(Cl)cn1 (racemic)
- IC50 [1]: 1.3 µM
- IC50 [2]: 9.4 µM

SMILES: O=C(NC1CCCC1)NC(Cc1ccccc1)(c1cccc(OC(F)(F)C(F)F)c1)c1ccc(Cl)cn1 (racemic)
- IC50 [1]: 0.025 µM
- IC50 [2]: 0.84 µM

SMILES: O=C(NC1CCCC1)NC(Cc1ccccc1)(c1ccc(Cl)nc1)c1cc(F)cc(C(F)(F)F)c1 (racemic)
- IC50 [1]: 0.031 µM
- IC50 [2]: 12 µM

SMILES: COC(=O)C[C@](NC(=O)NC1CCCC1)(c1cc(F)cc(C(F)(F)F)c1)c1ccc(Cl)cn1
- IC50 [1]: 2.4 µM

SMILES: Cc1ccc(C[C@](NC(=O)NC2CCCC2)(c2cc(F)cc(C(F)(F)F)c2)c2ccc(Cl)cn2)cc1
- IC50 [1]: 0.023 µM
- IC50 [2]: 3.4 µM

SMILES: O=C(NC1CCCC1)N[C@@](Cc1ccccn1)(c1cc(F)cc(C(F)(F)F)c1)c1ccc(Cl)cn1
- IC50 [1]: 27 µM

SMILES: O=C(NC1CCCC1)N[C@@](Cc1ccccc1F)(c1cc(F)cc(C(F)(F)F)c1)c1ccc(Cl)cn1
- IC50 [1]: 0.016 µM
- IC50 [2]: 6.4 µM

SMILES: CC(C)(C)NC(=O)NC(Cc1ccccc1)(c1cccc(C(F)(F)F)c1)c1ccccn1 (stereo not given)
- IC50 [1]: 3.8 µM
- IC50 [2]: 83 µM

SMILES: O=C(NC(Cc1ccccc1)(c1cccc(C(F)(F)F)c1)c1ccccn1)c1ccc(F)cc1 (stereo not given)
- IC50 [1]: 8.9 µM

SMILES: O=C(NC(Cc1ccccc1)(c1cccc(C(F)(F)F)c1)c1ccccn1)c1ccc(F)c(C(F)(F)F)c1 (stereo not given)
- IC50 [1]: 2.9 µM
- remaining at 10 min, 3 µM [8]: 68%
- IC50 [2]: 15 µM

SMILES: CC(C)(C)CC(=O)O[C@@](Cc1ccccc1)(c1cccc(C(F)(F)F)c1)c1ccccn1
- IC50 [1]: 6.7 µM
- IC50 [2]: 26 µM
